Drawing on ChEMBL document CHEMBL1153086, “N-acylpolyamine inhibitors of HDM2 and HDMX binding to p53” (Bioorg Med Chem, 2009), this text covers IC50 for 31 compounds.

pIC50: −log10 of the molar value. Bounds are passed on as bounds.

Test [1] concerns the target E3 ubiquitin-protein ligase Mdm2 (Homo sapiens, UniProt Q00987). Put plainly: Inhibition of HDM2 expressed in Escherichia coli BL21 (DE3) assessed as inhibition of HDM2 binding to p53 protein by fluorescence anisotropy competition method. Conditions: for pIC50: read-out: IC50; call rule not given here. The gist of the method:
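Fluorescence anisotropy competition: HDM2(11–119) at 2.2 μM with 30 nM fluorescein-labeled human p53(15–29) (protein in 70-fold molar excess) in 10 mM Tris-HCl pH 7.6, 150 mM NaCl, 0.50 mM EDTA, 2 mM β-mercaptoethanol, incubated room temperature 1 h or 4 °C overnight. Competitor diluted in water from ~10−2 M stocks. Anisotropy read at 25 °C in triplicate; IC50 from nonlinear fit with slope factor.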

Another test deals with T1, Protein Mdm4 (Homo sapiens, UniProt O15151).
T1 sequence (O15151 whole entry): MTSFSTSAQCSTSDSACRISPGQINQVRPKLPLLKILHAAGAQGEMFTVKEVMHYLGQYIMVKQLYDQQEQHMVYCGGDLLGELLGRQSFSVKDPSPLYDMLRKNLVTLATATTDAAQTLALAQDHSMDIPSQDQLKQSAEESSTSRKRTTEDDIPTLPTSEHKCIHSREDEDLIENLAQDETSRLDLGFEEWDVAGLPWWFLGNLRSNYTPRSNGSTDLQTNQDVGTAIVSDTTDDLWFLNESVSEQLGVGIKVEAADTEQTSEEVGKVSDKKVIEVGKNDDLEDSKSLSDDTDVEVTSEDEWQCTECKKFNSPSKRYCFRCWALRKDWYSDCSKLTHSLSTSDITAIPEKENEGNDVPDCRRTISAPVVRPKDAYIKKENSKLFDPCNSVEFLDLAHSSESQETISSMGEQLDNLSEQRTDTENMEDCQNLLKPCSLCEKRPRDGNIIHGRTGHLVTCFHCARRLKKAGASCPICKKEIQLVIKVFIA
The test can be described thus: Inhibition of GST-tagged HDMX expressed in Escherichia coli BL21 (DE3) assessed as inhibition of HDMX binding to p53 protein by fluorescence anisotropy competition method. Conditions: for pIC50: read-out: IC50.

Sequence of E3 ubiquitin-protein ligase Mdm2 (Q00987 whole entry): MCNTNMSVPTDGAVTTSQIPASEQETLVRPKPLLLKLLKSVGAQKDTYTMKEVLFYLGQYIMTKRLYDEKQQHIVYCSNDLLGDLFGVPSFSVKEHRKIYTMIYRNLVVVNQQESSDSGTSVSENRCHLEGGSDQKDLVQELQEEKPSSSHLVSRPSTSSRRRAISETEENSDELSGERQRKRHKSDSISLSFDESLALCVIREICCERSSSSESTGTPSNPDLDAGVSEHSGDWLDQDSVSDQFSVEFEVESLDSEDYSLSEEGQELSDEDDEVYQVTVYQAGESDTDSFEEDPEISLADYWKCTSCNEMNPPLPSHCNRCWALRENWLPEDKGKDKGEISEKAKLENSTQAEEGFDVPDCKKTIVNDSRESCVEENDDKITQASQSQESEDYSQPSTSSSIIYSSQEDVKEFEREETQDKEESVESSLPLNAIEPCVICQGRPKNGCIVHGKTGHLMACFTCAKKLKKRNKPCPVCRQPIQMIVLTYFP

Take `CC(C)CCNC(=O)N(CC(CCC(=O)O)NC(N)=O)C(CCCCN)CN(C(=O)NCCc1ccc(Cl)cc1)C(CCC(=O)O)CN(CCC(N)=O)C(=O)NCCc1ccccc1` (centres undefined): the pIC50 in test [1] is below 4.00.
The same measure, in the same setting: the figure for `CC(C)CCCNC(=O)N(CC(CCC(=O)O)NC(N)=O)C(CCCCN)CN(C(=O)NCCc1ccc(Cl)cc1)C(CCC(=O)O)CN(CCC(N)=O)C(=O)NCCCc1ccccc1` (centres undefined) is 4.37.
As for `CC(C)CCCCNC(=O)N(CC(CCC(=O)O)NC(N)=O)C(CCCCN)CN(C(=O)NCCc1ccc(Br)cc1)C(CCC(=O)O)CN(CCC(N)=O)C(=O)NCCCc1ccc(Br)cc1` (centres undefined), the pIC50 (in test [1]; at Protein Mdm4) was 4.89 throughout.
For `NCCCC[C@@H](CN(C(=O)NCCCC1CCCCC1)[C@@H](CCCCN)CN(C(=O)NCCc1ccc(Br)cc1)[C@@H](CCCCN)CN(CCC(N)=O)C(=O)NCCCc1ccc(F)cc1)NC(N)=O`, the IC50 result (in test [1]; at Protein Mdm4) was “Not Active” each time.
Regarding `CC(C)CCC(=O)N[C@@H](CCCC(=O)O)CN(C(=O)NCCCC1CCCCC1)[C@@H](CCCCN)CN(C(=O)NCCc1ccc(Br)cc1)[C@@H](CCCC(=O)O)CN(CCC(N)=O)C(=O)NCCCc1ccc(F)cc1`, the pIC50 is 5.23 in test [1] and 4.39 on Protein Mdm4.
For `CC(C)CCC(=O)NC(CCC(=O)O)CN(CCC1CCC2(CCCCC2)CC1)C(CCCCN)CN(CCCCc1ccc(Br)cc1)[C@@H](CCC(=O)O)CN(CCCCCc1ccc(F)cc1)CCC(N)=O` (some centres undefined) the same measures were below 4.00 and below 4.00.
On to `CC(C)CCC(=O)NC(CCC(=O)O)CN(C(=O)NCCCC1CCCCC1)C(CCCCN)CN(C(=O)NCCc1ccc(Br)cc1)C(CCC(=O)O)CN(CCC(N)=O)C(=O)NCCCc1ccc(F)cc1` (centres undefined), for which the pIC50 in test [1] is 5.59; on Protein Mdm4, 5.57.
Take `CC(C)CCCNC(=O)N(CC(CCC(=O)O)NC(N)=O)C(CCCCN)CN(C(=O)NCCc1ccc(Cl)cc1)C(CCC(=O)O)CN(CCC(N)=O)C(=O)NCCc1ccccc1` (centres undefined): the pIC50 in test [1] is 4.07.
Take `NCCCCC(CN(C(=O)NCCc1ccc(Br)cc1)C(CCC(=O)O)CN(CCC(N)=O)C(=O)NCCCc1ccc(Br)cc1)N(CC(CCC(=O)O)NC(N)=O)C(=O)NCCCc1ccccc1` (centres undefined): the pIC50 was 4.89 in test [1] and 4.70 on Protein Mdm4.
Regarding `CC(C)CCCNC(=O)N(CC(CCC(=O)O)NC(N)=O)C(CCCCN)CN(C(=O)NCCc1ccc(Br)cc1)C(CCC(=O)O)CN(CCC(N)=O)C(=O)NCCCc1ccc(Br)cc1` (centres undefined), the pIC50 was 5.04 in test [1] and 4.62 at Protein Mdm4.
Consider `NCCCCC(CN(C(=O)NCCc1ccc(Br)cc1)C(CCC(=O)O)CN(CCC(N)=O)C(=O)NCCCc1ccc(Br)cc1)N(CC(CCC(=O)O)NC(=O)[C@@H]1CCCN1)C(=O)NCCCC1CCCCC1` (some centres undefined), for which the pIC50 was 5.09 in test [1] and 5.00 on Protein Mdm4.
Consider `NCCCCC(CN(C(=O)NCCc1ccc(Br)cc1)C(CCC(=O)O)CN(CCC(N)=O)C(=O)NCCCc1ccc(Br)cc1)N(CC(CCC(=O)O)NC(N)=O)C(=O)NCCCc1ccc(Br)cc1` (centres undefined), for which the pIC50 was 5.09 in test [1] and 5.12 at Protein Mdm4.
In the case of `NCCCCC(CN(C(=O)NCCc1ccc(Br)cc1)C(CCC(=O)O)CN(CCC(N)=O)C(=O)NCCCc1ccc(Br)cc1)N(CC(CCC(=O)O)NC(=O)Cc1ccccc1)C(=O)NCCCC1CCCCC1` (centres undefined), the values for the pIC50 (in test [1]; at Protein Mdm4) were 4.98 and 5.12, respectively.
For `Cc1ccc(CCNC(=O)N(CC(CCCCN)N(CC(CCC(=O)O)NC(=O)CCC(C)C)C(=O)NCCCC2CCCCC2)C(CCC(=O)O)CN(CCC(N)=O)C(=O)NCCCc2ccc(F)cc2)cc1` (centres undefined) the same measures were 5.54 and 5.29.
As to `CC(C)CCCNC(=O)N(CC(CCC(=O)O)NC(N)=O)C(CCCCN)CN(C(=O)NCCc1ccc(Br)cc1)C(CCC(=O)O)CN(CCC(N)=O)C(=O)NCCc1ccc(Br)cc1` (centres undefined), the figures for the pIC50 (in test [1]; on Protein Mdm4) were 4.77 and 4.39, respectively.
In the case of `Cc1ccc(CCNC(=O)N(CC(CCCCN)N(CC(CCC(=O)O)NC(=O)CCC(C)C)C(=O)NCCCC2CCCCC2)C(CCC(=O)O)CN(CCC(N)=O)C(=O)NCCCCc2ccc(F)cc2)cc1` (centres undefined), the pIC50 in test [1] was 4.89; on Protein Mdm4 it was 4.85.
With `CC(C)CCCNC(=O)N(CC(CCC(=O)O)NC(N)=O)C(CCCCN)CN(C(=O)NCCc1ccc(Cl)cc1)C(CCC(=O)O)CN(CCC(N)=O)C(=O)NCCc1ccc(Cl)cc1` (centres undefined), in test [1], the pIC50 was 4.20.
`NCCCCC(CN(C(=O)NCCc1ccc(Br)cc1)C(CCC(=O)O)CN(CCC(N)=O)C(=O)NCCCc1ccc(Br)cc1)N(CC(CCC(=O)O)NC(=O)CCC1CCCCC1)C(=O)NCCCC1CCCCC1` (centres undefined): the negative logarithm of the IC50 (pIC50) in test [1] was 5.55; on Protein Mdm4, 5.12.
On to `Cc1ccc(CCNC(=O)N(CC(CCCCN)N(CC(CCC(=O)O)NC(=O)CCC(C)C)C(=O)NCCCC2CCCCC2)C(CCC(=O)O)CN(CCC(N)=O)C(=O)NCCCc2ccc(Br)cc2)cc1` (centres undefined), for which the pIC50 in test [1] was 5.64; at Protein Mdm4, 5.49.
Take `COc1ccc(CCCNC(=O)N(CC(CCC(=O)O)NC(N)=O)C(CCCCN)CN(C(=O)NCCc2ccc(Br)cc2)C(CCC(=O)O)CN(CCC(N)=O)C(=O)NCCCc2ccc(Br)cc2)cc1` (centres undefined): the pIC50 (in test [1]; on Protein Mdm4) was 4.92 throughout.
As for `CC(C)CCCNC(=O)N(CC(CCC(=O)O)NC(N)=O)C(CCCCN)CN(C(=O)NCCCc1ccccc1)C(CCC(=O)O)CN(CCC(N)=O)C(=O)NCCc1ccc(Br)cc1` (centres undefined), the negative-log IC50 (pIC50) in test [1] is 4.42.
On to `NCCCCC(CN(C(=O)NCCc1ccc(Br)cc1)C(CCC(=O)O)CN(CCC(N)=O)C(=O)NCCCc1ccc(Br)cc1)N(CC(CCC(=O)O)NC(N)=O)C(=O)NCCCC1CCCCC1` (centres undefined), for which the pIC50 (in test [1]; at Protein Mdm4) was 5.19 throughout.
Take `NCCCCC(CN(C(=O)NCCc1ccc(Br)cc1)C(CCC(=O)O)CN(CCC(N)=O)C(=O)NCCCc1ccc(Br)cc1)N(CC(CCC(=O)O)NC(N)=O)C(=O)NCCCc1ccc([N+](=O)[O-])cc1` (centres undefined): the figures for the pIC50 (in test [1]; on Protein Mdm4) were 5.00 and 5.09, respectively.
The corresponding values for `CC(C)CCC(=O)NC(CCC(=O)O)CN(C(=O)NCCCC1CCCCC1)C(CCCCN)CN(C(=O)NCCc1ccc(Br)cc1)C(CCC(=O)O)CN(CCC(N)=O)C(=O)NCCCc1ccc(Br)cc1` (centres undefined) are 5.55 and 5.39.
Consider `C=CCNC(=O)NC(CCC(=O)O)CN(C(=O)NCCCC1CCCCC1)C(CCCCN)CN(C(=O)NCCc1ccc(Br)cc1)C(CCC(=O)O)CN(CCC(N)=O)C(=O)NCCCc1ccc(Br)cc1` (centres undefined), for which the pIC50 in test [1] was 4.77; at Protein Mdm4, 5.00.
As for `NCCCCC(CN(C(=O)NCCc1ccc(Br)cc1)C(CCC(=O)O)CN(CCC(N)=O)C(=O)NCCCc1ccc(Br)cc1)N(CC(CCC(=O)O)NC(=O)NCC1CCCCC1)C(=O)NCCCC1CCCCC1` (centres undefined), the values for the pIC50 (in test [1]; at Protein Mdm4) were 5.18 and 5.10, respectively.
As to `CC(C)CCCNC(=O)N(CC(CCC(=O)O)NC(N)=O)C(CCCCN)CN(C(=O)NCCCc1ccc(Br)cc1)C(CCC(=O)O)CN(CCC(N)=O)C(=O)NCCCc1ccccc1` (centres undefined), the pIC50 in test [1] is 4.70.
On to `COc1ccc(CCCNC(=O)N(CCC(N)=O)CC(CCC(=O)O)N(CC(CCCCN)N(CC(CCC(=O)O)NC(N)=O)C(=O)NCCCC(C)C)C(=O)NCCc2ccc(Br)cc2)cc1` (centres undefined), for which the pIC50 (in test [1]; on Protein Mdm4) was below 4.00 each time.
For the compound `CC(C)CCCNC(=O)N(CC(CCC(=O)O)NC(N)=O)C(CCCCN)CN(C(=O)NCCc1ccc(Br)cc1)C(CCC(=O)O)CN(CCC(N)=O)C(=O)NCCCc1ccccc1` (centres undefined), the pIC50 in test [1] was 4.74.
On to `CC(C)CCCNC(=O)N(CC(CCC(=O)O)NC(N)=O)C(CCCCN)CN(C(=O)NCCc1ccc(Br)cc1)C(CCC(=O)O)CN(CCC(N)=O)C(=O)NCCCc1ccc([N+](=O)[O-])cc1` (centres undefined), for which, in test [1], the pIC50 was 4.39.
As to `Cc1ccc(CCCNC(=O)N(CCC(N)=O)CC(CCC(=O)O)N(CC(CCCCN)N(CC(CCC(=O)O)NC(N)=O)C(=O)NCCCC(C)C)C(=O)NCCc2ccc(Br)cc2)cc1` (centres undefined), the negative-log IC50 (pIC50) in test [1] was 4.62; at Protein Mdm4 it was 4.44.

For orientation: pIC50 means −log10 of the IC50, conventionally taken in molar units.
